Screening results from PubChem.
Shown are actives, neighbours in structure and some others; about 3.8% of the full set was active somewhere.
KCNK3 inh: human KCNK3 channel inhibition, primary screen; O14649; CHO-KCNK3 thallium flux, FluxOR fluorescence; active compounds read low; B-score at 10 µM; 340,000 compounds, 0.84% hits; AID 602410;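 active = B-score under library mean minus 4 SD, starting fluorescence ratio at most library mean plus 5 SD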;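 also: more negative B-score means stronger inhibition of thallium flux through KCNK3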
KCNQ1 pot: potentiators or activators of human KCNQ1 potassium channel; CHO-K1 KCNQ1, thallium flux FluxOR fluorescence; active compounds read high; P51787; 310,000 compounds, 0.35% hits; B-score at 10 µM;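 active = fluorescence ratio B-score, a plate-corrected score, at least three library SD, with initial intensity B-score within 5 SD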
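Assay system: stable KCNQ1 CHO-K1 line; medium: assay buffer, equal DMSO in all wells; timing: 90 min dye loading and 20 min compound exposure, both at room temperature; technique: kinetic FluxOR thallium fluorescence, 10-s 1-Hz baseline, 110-s post-stimulus read; read-out basis: B score of baseline-normalized fluorescence ratio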
KCNK9 inh: blocks the human KCNK9 two-pore domain potassium channel. B-score at 10 µM. 310,000 compounds, 1.2% hits. HEK293 KCNK9, FluxOR thallium flux fluorescence; active compounds read low. Q9NPC2;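 active = ratio B-score over 3 SD below the library mean, with starting fluorescence within 5 SD of its mean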;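 also: negative B-score means less thallium flux so channel inhibition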
Target sequence (Q9NPC2 whole entry, looked up, the tested form may be a part): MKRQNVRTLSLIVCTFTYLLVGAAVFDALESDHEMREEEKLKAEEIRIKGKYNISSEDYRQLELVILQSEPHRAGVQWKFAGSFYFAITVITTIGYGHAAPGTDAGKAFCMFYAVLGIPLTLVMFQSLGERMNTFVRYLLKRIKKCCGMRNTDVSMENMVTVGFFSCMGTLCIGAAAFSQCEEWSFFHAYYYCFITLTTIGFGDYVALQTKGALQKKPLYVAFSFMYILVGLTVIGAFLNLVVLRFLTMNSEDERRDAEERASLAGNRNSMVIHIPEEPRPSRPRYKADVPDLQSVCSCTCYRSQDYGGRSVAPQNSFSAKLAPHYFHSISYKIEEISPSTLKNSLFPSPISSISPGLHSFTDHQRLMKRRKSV
hERG rescue: hERG (human) protection from proarrhythmic block. Q12809. CHO-hERG, FluxOR thallium flux, dofetilide IC70 present. activation (rescue from dofetilide block), less the hit threshold, % at 10 µM. 310,000 compounds, 0.51% hits. AID 1511;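 active = activation above the mean of controls blocked by dofetilide plus 5 SD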;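 also: thallium influx through hERG after potassium depolarization seen as dye fluorescence rise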
Kir21 inh: blocks the mouse Kir2.1 inward-rectifier potassium channel; P35561; HEK293-Kir2.1, FluxOR thallium flux fluorescence; active compounds read low; B-score at 10 µM; 310,000 compounds, 0.85% hits; AID 1672;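 active = fluorescence ratio B-score at or below minus 3 SD of library scores, with starting-brightness B-score within 2 SD, cut at about -4.2 in these data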;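 also: channel flux triggered by added potassium and thallium sulfate stimulus; B-score of peak minus minimum fluorescence over baseline after thallium stimulus; more negative B-score means stronger Kir2.1 block with less thallium influx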
KCNQ1 block: blocks the human KCNQ1 potassium channel; CHO-K1 KCNQ1, FluxOR thallium flux fluorescence; active compounds read high; 310,000 compounds, 1.3% hits; P51787; B-score at 10 µM;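 active = compounds whose thallium flux B-score, printed positive for inhibition, exceeds three library SD while starting fluorescence stays within three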;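 also: channel opened by potassium depolarization with thallium stimulus after 20 min compound exposure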
Large screens that a line does not name were inactive.

Cc1ccc(-c2nc(CC(=O)Nc3cccc(S(=O)(=O)NC4=NCCC4)c3)cs2)cc1	none (no result: KCNQ1 pot, KCNK9 inh, hERG rescue, Kir21 inh, KCNQ1 block)
CCOC(=O)c1[nH]ncc1CN1CCCC(C(=O)c2cccc(OC(C)C)c2)C1 (stereo not given)	none
Cc1cc(NC(=O)CSc2nc(C3CC3)nc3sc(C)c(C)c23)no1	KCNQ1 pot 9, hERG rescue 5.9
CC1(C)Cc2cccc(C(=O)Nc3ccncc3)c2O1	none
COc1ccc(C2C(C(C)=O)=C(O)C(=O)N2c2ccccn2)cc1 (stereo not given)	none
CC1CN(c2snnc2C=C2C(=O)OC(C)(C)OC2=O)CC(C)O1 (stereo not given)	none
C[C@@H]1CN([C@@H](C)CO)C(=O)c2cccc(NC(=O)c3nc4ccccc4s3)c2O[C@@H]1CN(C)CC1CC1	none (no result: KCNQ1 pot, KCNK9 inh, hERG rescue, Kir21 inh, KCNQ1 block)
COc1cc(Cn2c(=O)c3c(OC)c(C)cnc3n(C)c2=O)cc(OC)c1	none
COc1ccc(C(=O)NN/C(C)=C/C(=O)c2ccccc2)cc1	hERG rescue 9.1
C/C(=N\NC(=O)c1cccc(F)c1)c1ccc(Br)s1	KCNQ1 pot 11
Oc1ccc(Cl)cc1CNc1cccc2cccnc12	KCNK9 inh -7.7
CCOc1ccc(C(O)(c2ccccc2OC)C(CN2CCCC2)c2ccccc2)cc1 (stereo not given)	KCNQ1 block 11
Cc1ccc(C2=N/C(=C\c3c(C)nn(-c4ccccc4)c3N3CCCC3)C(=O)O2)cc1	KCNQ1 block 9
CCn1ncc(Cl)c1C(=O)NC(=S)Nc1c(C)cc(C)cc1[N+](=O)[O-]	hERG rescue 5.8
Cc1cccc(C)c1NC(=O)COC(=O)[C@@H]1CCCN1C(=O)c1cccs1	none (no result: KCNQ1 pot, KCNK9 inh, hERG rescue, Kir21 inh, KCNQ1 block)
CCOC(=O)COc1nc(-c2ccc(C)cc2)cc(-c2ccco2)c1C#N	none
CC(NCCC(c1ccccc1)c1ccccc1)c1ccccc1 (stereo not given)	Kir21 inh -6.4
CCOC(=O)c1c(NC(=O)CN2CCN(C(=O)c3ccco3)CC2)sc2c1CCCC2	KCNQ1 pot 14, hERG rescue 29
Cc1cc(C)c(OCCCCN2CCC(C)CC2)c(Br)c1	Kir21 inh -5.5
CC(C)(C)c1ccccc1OCC(=O)Nc1ccccc1C(=O)NCc1cccnc1	Kir21 inh -6
Cc1ccc(S(=O)(=O)NC(C)CCc2ccccc2)cc1 (stereo not given)	Kir21 inh -4.77
Cc1ccc(SCCNC(=O)c2ccc(C)c(S(=O)(=O)Nc3cccc(C)c3)c2)cc1	KCNK3 inh -11.4
Cc1ccc(/C=C/C(=O)c2ccccc(=O)c2O)c(C)c1	KCNQ1 pot 19, hERG rescue 26
CC(=O)N(Cc1ccc(F)cc1)C1=C(NCc2ccccc2)C(=O)c2ccccc2C1=O	KCNK9 inh -7.86
CCC1CCCCN1C(=O)CCCOc1ccccc1 (stereo not given)	none
COc1ccc(S(=O)(=O)N2CCc3cc4c(cc3C2C)OCCCO4)cc1 (stereo not given)	Kir21 inh -4.44
Cc1cc(C(=O)N/N=C/c2c(C)[nH]n(-c3ccccc3)c2=O)n[nH]1	none
CCCn1c(SCC(=O)Nc2ccc3c(c2)OCCO3)nnc1-c1ccco1	none
CCCCCCNC(=O)CNC(=S)N(Cc1cccs1)C1CCCCC1	KCNQ1 block 7
N#Cc1c(NC(=O)COC(=O)c2nccnc2N)sc2c1CCCC2	none
CC(=O)Oc1c(-c2ccco2)oc2ccccc2c1=O	KCNQ1 pot 8
O=c1c2ccccc2nc(SCc2nnc(-c3ccccc3Br)o2)n1Cc1ccco1	none
COc1ccc(CN2CCC(C(=O)Nc3ccc(Oc4cccnc4)cc3)CC2)cc1	Kir21 inh -5.4
Cc1sc(-n2c(C)cc(/C=C3\SC(=S)NC3=O)c2C)c(C#N)c1C	KCNQ1 pot 9
Cc1cc2c(=O)n(CC(=O)N3CCN(c4ccccc4)CC3)cnc2s1	none (no result: KCNQ1 pot, KCNK9 inh, hERG rescue, Kir21 inh, KCNQ1 block)
CN(C(=S)Nc1ccc(SC(F)F)cc1)C(c1ccccc1)c1ccccc1	KCNQ1 block 10
